Reference: PMC11661184 (bioRxiv, 2024)
Changes are numbered by the printed parent chain. In names and notes the source's numbering stands. No end group written: not given here.

System: CaM (Calmodulin-agarose)
Test: CaM-agarose pulldown of TRPA1 constructs
Assay type: binding
Conditions: for CaM binding of MBP-tagged C-terminal peptides: expressed in HEK293T; for CaM binding at basal Ca2+ concentration: n=3 independent experiments; for CaM binding of truncated hTRPA1 constructs: CaM-agarose pulldown, HEK293T lysate, immunoblot
Outline: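 HEK293T cells were transfected with tagged TRPA1 constructs and lysed after 16-24 h in Tris pH 8.0 buffer containing 5 mM DDM and 500 µM EGTA. Free Ca²⁺ was set with CaCl₂, calculated from EGTA constants. 100 µg lysate was incubated with CaM-agarose for 1 h at 4 °C, washed, then eluted with 5 mM EGTA. Detection was by anti-FLAG or anti-MBP immunoblot, with tubulin input control. Enrichment is relative to the maximum within each replicate.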

hTRPA1^1099–1119: MBP-tagged smaller fragment of hTRPA1 C-terminus (RNSRWNTVLRAVKAKTHHLEP; also: MBP-tagged)
CaM binding of MBP-tagged C-terminal peptides (absence or presence of Ca2+): bound CaM in a Ca^2+-dependent manner

WT mouse: WT mouse TRPA1, MBP-tagged
CaM binding of TRPA1 species orthologues (MBP-tagged constructs, absence or presence of Ca2+, four independent experiments): bound CaM in a Ca^2+-dependent manner

hTRPA1^1079–1119: MBP-tagged full hTRPA1 unresolved C-terminus (EDDDSHCSFQDRFKKEQMEQRNSRWNTVLRAVKAKTHHLEP; also: MBP-tagged)
CaM binding of MBP-tagged C-terminal peptides (absence or presence of Ca2+): bound CaM in a Ca^2+-dependent manner

B1: L1107A (protein, UniProt O75762 1-1119, looked up, variant L1107A)
Transient receptor potential …: MKRSLRKMWRPGEKKEPQGVVYEDVPDDTEDFKESLKVVFEGSAYGLQNFNKQKKLKRCDDMDTFFLHYAAAEGQIELMEKITRDSSLEVLHEMDDYGNTPLHCAVEKNQIESVKFLLSRGANPNLRNFNMMAPLHIAVQGMNNEVMKVLLEHRTIDVNLEGENGNTAVIIACTTNNSEALQILLKKGAKPCKSNKWGCFPIHQAAFSGSKECMEIILRFGEEHGYSRQLHINFMNNGKATPLHLAVQNGDLEMIKMCLDNGAQIDPVEKGRCTAIHFAATQGATEIVKLMISSYSGSVDIVNTTDGCHETMLHRASLFDHHELADYLISVGADINKIDSEGRSPLILATASASWNIVNLLLSKGAQVDIKDNFGRNFLHLTVQQPYGLKNLRPEFMQMQQIKELVMDEDNDGCTPLHYACRQGGPGSVNNLLGFNVSIHSKSKDKKSPLHFAASYGRINTCQRLLQDISDTRLLNEGDLHGMTPLHLAAKNGHDKVVQLLLKKGALFLSDHNGWTALHHASMGGYTQTMKVILDTNLKCTDRLDEDGNTALHFAAREGHAKAVALLLSHNADIVLNKQQASFLHLALHNKRKEVVLTIIRSKRWDECLKIFSHNSPGNKCPITEMIEYLPECMKVLLDFCMLHSTEDKSCRDYYIEYNFKYLQCPLEFTKKTPTQDVIYEPLTALNAMVQNNRIELLNHPVCKEYLLMKWLAYGFRAHMMNLGSYCLGLIPMTILVVNIKPGMAFNSTGIINETSDHSEILDTTNSYLIKTCMILVFLSSIFGYCKEAGQIFQQKRNYFMDISNVLEWIIYTTGIIFVLPLFVEIPAHLQWQCGAIAVYFYWMNFLLYLQRFENCGIFIVMLEVILKTLLRSTVVFIFLLLAFGLSFYILLNLQDPFSSPLLSIIQTFSMMLGDINYRESFLEPYLRNELAHPVLSFAQLVSFTIFVPIVLMNLLIGLAVGDIAEVQKHASLKRIAMQVELHTSLEKKLPLWFLRKVDQKSTIVYPNKPRSGGMLFHIFCFLFCTGEIRQEIPNADKSLEMEILKQKYRLKDLTFLLEKQHELIKLIIQKMEIISETEDDDSHCSFQDRFKKEQMEQRNSRWNTVARAVKAKTHHLEP
CaM binding at basal Ca2+ concentration: partial reduction in binding

B2: RK/AA (protein)
chain: B1 Transient receptor potential … with R1102A, A1107L, K1111A
CaM binding at basal Ca2+ concentration: similarly ablated CaM binding

B3: Quad: hTRPA1 W1103A/V1106A/L1107A/V1110A (protein)
chain: B1 Transient receptor potential … with W1103A, V1106A, V1110A
CaM binding at basal Ca2+ concentration: similarly ablated CaM binding

B4: hTRPA1^Δ1–61 (protein)
chain: MDTFFLHYAAAEGQIELMEKITRDSSLEVLHEMDDYGNTPLHCAVEKNQIESVKFLLSRGANPNLRNFNMMAPLHIAVQGMNNEVMKVLLEHRTIDVNLEGENGNTAVIIACTTNNSEALQILLKKGAKPCKSNKWGCFPIHQAAFSGSKECMEIILRFGEEHGYSRQLHINFMNNGKATPLHLAVQNGDLEMIKMCLDNGAQIDPVEKGRCTAIHFAATQGATEIVKLMISSYSGSVDIVNTTDGCHETMLHRASLFDHHELADYLISVGADINKIDSEGRSPLILATASASWNIVNLLLSKGAQVDIKDNFGRNFLHLTVQQPYGLKNLRPEFMQMQQIKELVMDEDNDGCTPLHYACRQGGPGSVNNLLGFNVSIHSKSKDKKSPLHFAASYGRINTCQRLLQDISDTRLLNEGDLHGMTPLHLAAKNGHDKVVQLLLKKGALFLSDHNGWTALHHASMGGYTQTMKVILDTNLKCTDRLDEDGNTALHFAAREGHAKAVALLLSHNADIVLNKQQASFLHLALHNKRKEVVLTIIRSKRWDECLKIFSHNSPGNKCPITEMIEYLPECMKVLLDFCMLHSTEDKSCRDYYIEYNFKYLQCPLEFTKKTPTQDVIYEPLTALNAMVQNNRIELLNHPVCKEYLLMKWLAYGFRAHMMNLGSYCLGLIPMTILVVNIKPGMAFNSTGIINETSDHSEILDTTNSYLIKTCMILVFLSSIFGYCKEAGQIFQQKRNYFMDISNVLEWIIYTTGIIFVLPLFVEIPAHLQWQCGAIAVYFYWMNFLLYLQRFENCGIFIVMLEVILKTLLRSTVVFIFLLLAFGLSFYILLNLQDPFSSPLLSIIQTFSMMLGDINYRESFLEPYLRNELAHPVLSFAQLVSFTIFVPIVLMNLLIGLAVGDIAEVQKHASLKRIAMQVELHTSLEKKLPLWFLRKVDQKSTIVYPNKPRSGGMLFHIFCFLFCTGEIRQEIPNADKSLEMEILKQKYRLKDLTFLLEKQHELIKLIIQKMEIISETEDDDSHCSFQDRFKKEQMEQRNSRWNTVLRAVKAKTHHLEP
CaM binding of truncated hTRPA1 constructs: did not affect Ca^2+/CaM binding

B5: hTRPA1^M62-T1078: hTRPA1 construct containing full ARD but lacking the structurally unresolved N- and C-termini (protein)
chain: MDTFFLHYAAAEGQIELMEKITRDSSLEVLHEMDDYGNTPLHCAVEKNQIESVKFLLSRGANPNLRNFNMMAPLHIAVQGMNNEVMKVLLEHRTIDVNLEGENGNTAVIIACTTNNSEALQILLKKGAKPCKSNKWGCFPIHQAAFSGSKECMEIILRFGEEHGYSRQLHINFMNNGKATPLHLAVQNGDLEMIKMCLDNGAQIDPVEKGRCTAIHFAATQGATEIVKLMISSYSGSVDIVNTTDGCHETMLHRASLFDHHELADYLISVGADINKIDSEGRSPLILATASASWNIVNLLLSKGAQVDIKDNFGRNFLHLTVQQPYGLKNLRPEFMQMQQIKELVMDEDNDGCTPLHYACRQGGPGSVNNLLGFNVSIHSKSKDKKSPLHFAASYGRINTCQRLLQDISDTRLLNEGDLHGMTPLHLAAKNGHDKVVQLLLKKGALFLSDHNGWTALHHASMGGYTQTMKVILDTNLKCTDRLDEDGNTALHFAAREGHAKAVALLLSHNADIVLNKQQASFLHLALHNKRKEVVLTIIRSKRWDECLKIFSHNSPGNKCPITEMIEYLPECMKVLLDFCMLHSTEDKSCRDYYIEYNFKYLQCPLEFTKKTPTQDVIYEPLTALNAMVQNNRIELLNHPVCKEYLLMKWLAYGFRAHMMNLGSYCLGLIPMTILVVNIKPGMAFNSTGIINETSDHSEILDTTNSYLIKTCMILVFLSSIFGYCKEAGQIFQQKRNYFMDISNVLEWIIYTTGIIFVLPLFVEIPAHLQWQCGAIAVYFYWMNFLLYLQRFENCGIFIVMLEVILKTLLRSTVVFIFLLLAFGLSFYILLNLQDPFSSPLLSIIQTFSMMLGDINYRESFLEPYLRNELAHPVLSFAQLVSFTIFVPIVLMNLLIGLAVGDIAEVQKHASLKRIAMQVELHTSLEKKLPLWFLRKVDQKSTIVYPNKPRSGGMLFHIFCFLFCTGEIRQEIPNADKSLEMEILKQKYRLKDLTFLLEKQHELIKLIIQKMEIISET
CaM binding of truncated hTRPA1 constructs: failed to bind CaM

B6: hTRPA1^S488-T1078: minimal hTRPA1 construct previously used for structural determination, retains the CaMBD (protein)
chain: SPLHFAASYGRINTCQRLLQDISDTRLLNEGDLHGMTPLHLAAKNGHDKVVQLLLKKGALFLSDHNGWTALHHASMGGYTQTMKVILDTNLKCTDRLDEDGNTALHFAAREGHAKAVALLLSHNADIVLNKQQASFLHLALHNKRKEVVLTIIRSKRWDECLKIFSHNSPGNKCPITEMIEYLPECMKVLLDFCMLHSTEDKSCRDYYIEYNFKYLQCPLEFTKKTPTQDVIYEPLTALNAMVQNNRIELLNHPVCKEYLLMKWLAYGFRAHMMNLGSYCLGLIPMTILVVNIKPGMAFNSTGIINETSDHSEILDTTNSYLIKTCMILVFLSSIFGYCKEAGQIFQQKRNYFMDISNVLEWIIYTTGIIFVLPLFVEIPAHLQWQCGAIAVYFYWMNFLLYLQRFENCGIFIVMLEVILKTLLRSTVVFIFLLLAFGLSFYILLNLQDPFSSPLLSIIQTFSMMLGDINYRESFLEPYLRNELAHPVLSFAQLVSFTIFVPIVLMNLLIGLAVGDIAEVQKHASLKRIAMQVELHTSLEKKLPLWFLRKVDQKSTIVYPNKPRSGGMLFHIFCFLFCTGEIRQEIPNADKSLEMEILKQKYRLKDLTFLLEKQHELIKLIIQKMEIISET
CaM binding of truncated hTRPA1 constructs: failed to bind CaM in vitro

B7: hTRPA1^Δ1079–1119 (protein)
chain: MKRSLRKMWRPGEKKEPQGVVYEDVPDDTEDFKESLKVVFEGSAYGLQNFNKQKKLKRCDDMDTFFLHYAAAEGQIELMEKITRDSSLEVLHEMDDYGNTPLHCAVEKNQIESVKFLLSRGANPNLRNFNMMAPLHIAVQGMNNEVMKVLLEHRTIDVNLEGENGNTAVIIACTTNNSEALQILLKKGAKPCKSNKWGCFPIHQAAFSGSKECMEIILRFGEEHGYSRQLHINFMNNGKATPLHLAVQNGDLEMIKMCLDNGAQIDPVEKGRCTAIHFAATQGATEIVKLMISSYSGSVDIVNTTDGCHETMLHRASLFDHHELADYLISVGADINKIDSEGRSPLILATASASWNIVNLLLSKGAQVDIKDNFGRNFLHLTVQQPYGLKNLRPEFMQMQQIKELVMDEDNDGCTPLHYACRQGGPGSVNNLLGFNVSIHSKSKDKKSPLHFAASYGRINTCQRLLQDISDTRLLNEGDLHGMTPLHLAAKNGHDKVVQLLLKKGALFLSDHNGWTALHHASMGGYTQTMKVILDTNLKCTDRLDEDGNTALHFAAREGHAKAVALLLSHNADIVLNKQQASFLHLALHNKRKEVVLTIIRSKRWDECLKIFSHNSPGNKCPITEMIEYLPECMKVLLDFCMLHSTEDKSCRDYYIEYNFKYLQCPLEFTKKTPTQDVIYEPLTALNAMVQNNRIELLNHPVCKEYLLMKWLAYGFRAHMMNLGSYCLGLIPMTILVVNIKPGMAFNSTGIINETSDHSEILDTTNSYLIKTCMILVFLSSIFGYCKEAGQIFQQKRNYFMDISNVLEWIIYTTGIIFVLPLFVEIPAHLQWQCGAIAVYFYWMNFLLYLQRFENCGIFIVMLEVILKTLLRSTVVFIFLLLAFGLSFYILLNLQDPFSSPLLSIIQTFSMMLGDINYRESFLEPYLRNELAHPVLSFAQLVSFTIFVPIVLMNLLIGLAVGDIAEVQKHASLKRIAMQVELHTSLEKKLPLWFLRKVDQKSTIVYPNKPRSGGMLFHIFCFLFCTGEIRQEIPNADKSLEMEILKQKYRLKDLTFLLEKQHELIKLIIQKMEIISET
CaM binding of truncated hTRPA1 constructs: ablated Ca^2+/CaM binding
